From ChEMBL document CHEMBL5247578, “Effective synthesis of benzimidazoles-imidazo[1,2-a]pyrazine conjugates: A comparative study of mono-and bis-benzimidazoles for antitumor activity” (Eur J Med Chem, 2019)

Assays:
Format in all cases: functional
T47D = assay: Antiproliferative activity against human T47D cells assessed as cell growth inhibition at 10 uM incubated for 48 hrs by sulforhodamine B assay relative to control
Procedure, shortened: (§1)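 NCI-60 single-dose screen at 10^-5 M. Cells grown in RPMI 1640 with 5% FBS and 2 mM L-glutamine, plated at 5,000–40,000 cells/well, and preincubated 24 h. Drug (DMSO stock) added and incubated 48 h at 37 °C, 5% CO2. Adherent cells fixed with cold TCA, stained with 0.4% SRB in 1% acetic acid, dye solubilized in 10 mM trizma base, A515 read. Percent growth taken against time-zero and untreated control.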

BT-549 = assay: Antiproliferative activity against human BT-549 cells assessed as cell growth inhibition at 10 uM incubated for 48 hrs by sulforhodamine B assay relative to control
Procedure, shortened: (§2)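 Single-dose NCI-60 prescreen at 10^-5 M. Cells in RPMI 1640 with 5% FBS and 2 mM L-glutamine, seeded 5,000–40,000 cells/well with 24 h preincubation, then drug exposure for 48 h at 37 °C under 5% CO2. Growth read by SRB staining of TCA-fixed cells at 515 nm against time-zero and untreated controls. Negative growth values denote cell kill.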

MDA-MB-231 = assay: Antiproliferative activity against human MDA-MB-231 cells assessed as cell growth inhibition at 10 uM incubated for 48 hrs by sulforhodamine B assay relative to control; procedure, shortened: as §1
DU-145 = assay: Antiproliferative activity against human DU-145 cells assessed as cell growth inhibition at 10 uM incubated for 48 hrs by sulforhodamine B assay relative to control
Procedure, shortened: (§3)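 NCI-60 one-dose prescreen at 10^-5 M. Cells grown in RPMI 1640 with 5% FBS and 2 mM glutamine, preincubated 24 h, then exposed 48 h at 37 °C. Adherent lines TCA-fixed, SRB-stained, A515 read. Growth percent relative to time-zero and control; negative values mean cell kill.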

OVCAR-8 = assay: Antiproliferative activity against human OVCAR-8 cells assessed as cell growth inhibition at 10 uM incubated for 48 hrs by sulforhodamine B assay relative to control; procedure, shortened: as §1
OVCAR-5 = assay: Antiproliferative activity against human OVCAR-5 cells assessed as cell growth inhibition at 10 uM incubated for 48 hrs by sulforhodamine B assay relative to control; procedure, shortened: as §1
OVCAR-4 = assay: Antiproliferative activity against human OVCAR-4 cells assessed as cell growth inhibition at 10 uM incubated for 48 hrs by sulforhodamine B assay relative to control; procedure, shortened: as §1
SNB-75 = assay: Antiproliferative activity against human SNB-75 cells assessed as cell growth inhibition at 10 uM incubated for 48 hrs by sulforhodamine B assay relative to control; procedure, shortened: as §1
SNB-19 = assay: Antiproliferative activity against human SNB-19 cells assessed as cell growth inhibition at 10 uM incubated for 48 hrs by sulforhodamine B assay relative to control; procedure, shortened: as §1
SF-539 = assay: Antiproliferative activity against human SF-539 cells assessed as cell growth inhibition at 10 uM incubated for 48 hrs by sulforhodamine B assay relative to control; procedure, shortened: as §1
HCT-15 = assay: Antiproliferative activity against human HCT-15 cells assessed as cell growth inhibition at 10 uM incubated for 48 hrs by sulforhodamine B assay relative to control; procedure, shortened: as §3
HCT-116 = assay: Antiproliferative activity against human HCT-116 cells assessed as cell growth inhibition at 10 uM incubated for 48 hrs by sulforhodamine B assay relative to control; procedure, shortened: as §3
EKVX = assay: Antiproliferative activity against human EKVX cells assessed as cell growth inhibition at 10 uM incubated for 48 hrs by sulforhodamine B assay relative to control; procedure, shortened: as §3
A549 = assay: Antiproliferative activity against human A549 cells assessed as cell growth inhibition at 10 uM incubated for 48 hrs by sulforhodamine B assay relative to control; procedure, shortened: as §2
RPMI-8226 = assay: Antiproliferative activity against human RPMI-8226 cells assessed as cell growth inhibition at 10 uM incubated for 48 hrs by sulforhodamine B assay relative to control; procedure, shortened: as §1
MOLT-4 = assay: Antiproliferative activity against human MOLT-4 cells assessed as cell growth inhibition at 10 uM incubated for 48 hrs by sulforhodamine B assay relative to control; procedure, shortened: as §1
K562 = assay: Antiproliferative activity against human K562 cells assessed as cell growth inhibition at 10 uM incubated for 48 hrs by sulforhodamine B assay relative to control; procedure, shortened: as §1
HL-60 = assay: Antiproliferative activity against human HL-60 cells assessed as cell growth inhibition at 10 uM incubated for 48 hrs by sulforhodamine B assay relative to control; procedure, shortened: as §3
TK-10 = assay: Antiproliferative activity against human TK-10 cells assessed as cell growth inhibition at 10 uM incubated for 48 hrs by sulforhodamine B assay relative to control; procedure, shortened: as §1
CAKI-1 = assay: Antiproliferative activity against human CAKI-1 cells assessed as cell growth inhibition at 10 uM incubated for 48 hrs by sulforhodamine B assay relative to control; procedure, shortened: as §2
A498 = assay: Antiproliferative activity against human A498 cells assessed as cell growth inhibition at 10 uM incubated for 48 hrs by sulforhodamine B assay relative to control; procedure, shortened: as §2
SK-OV-3 = assay: Antiproliferative activity against human SK-OV-3 cells assessed as cell growth inhibition at 10 uM incubated for 48 hrs by sulforhodamine B assay relative to control; procedure, shortened: as §1
IGROV-1 = assay: Antiproliferative activity against human IGROV-1 cells assessed as cell growth inhibition at 10 uM incubated for 48 hrs by sulforhodamine B assay relative to control; procedure, shortened: as §1
SK-MEL-28 = assay: Antiproliferative activity against human SK-MEL-28 cells assessed as cell growth inhibition at 10 uM incubated for 48 hrs by sulforhodamine B assay relative to control; procedure, shortened: as §1
NCI-H322M = assay: Antiproliferative activity against human NCI-H322M cells assessed as cell growth inhibition at 10 uM incubated for 48 hrs by sulforhodamine B assay relative to control; procedure, shortened: as §1
HOP-62 = assay: Antiproliferative activity against human HOP-62 cells assessed as cell growth inhibition at 10 uM incubated for 48 hrs by sulforhodamine B assay relative to control; procedure, shortened: as §3
UACC-257 = assay: Antiproliferative activity against human UACC-257 cells assessed as cell growth inhibition at 10 uM incubated for 48 hrs by sulforhodamine B assay relative to control; procedure, shortened: as §1

SMILES | inhibition at 10 µM (T47D) | inhibition at 10 µM (BT-549) | inhibition at 10 µM (MDA-MB-231) | inhibition at 10 µM (DU-145) | inhibition at 10 µM (OVCAR-8) | inhibition at 10 µM (OVCAR-5) | inhibition at 10 µM (OVCAR-4) | inhibition at 10 µM (SNB-75) | inhibition at 10 µM (SNB-19) | inhibition at 10 µM (SF-539) | inhibition at 10 µM (HCT-15) | inhibition at 10 µM (HCT-116) | inhibition at 10 µM (EKVX) | inhibition at 10 µM (A549) | inhibition at 10 µM (RPMI-8226) | inhibition at 10 µM (MOLT-4) | inhibition at 10 µM (K562) | inhibition at 10 µM (HL-60) | inhibition at 10 µM (SK-OV-3) | inhibition at 10 µM (SK-MEL-28) | further results
Fc1ccccc1-c1cn2ccnc2c(-c2ccc3ncn(C4CCCCC4)c3c2)n1 | 77.2% | 4.08% | 21.3% | 0.96% | 14.1% | 6.64% | 4.51% | 29.7% | 7.56% | 4.51% | 6.18% | 25.8% | 16% | 9.1% | 42.4% | 22.5% | 22.8% | 9.3% |  |  | 
O=Cc1ccc(-c2cn3ccnc3c(-c3ccc4ncn(Cc5ccccc5)c4c3)n2)cc1 | 98% | 33.8% | 51.2% | 24.3% | 44% |  | 16.9% | 21.4% | 14.4% | 31.5% | 49.1% | 92.6% | 20.9% |  | 82.5% | 58.7% |  | 16.5% | 5.11% | 7.54% | inhibition at 10 µM (TK-10): 0.75%; inhibition at 10 µM (CAKI-1): 36.5%; inhibition at 10 µM (A498): 11.2%; inhibition at 10 µM (IGROV-1): 21.3%; inhibition at 10 µM (NCI-H322M): 11.2%; inhibition at 10 µM (HOP-62): 23.8%
O=Cc1ccc(-c2cn3ccnc3c(-c3ccc4ncn(C5CCCCC5)c4c3)n2)cc1 | 98% | 33.8% | 51.2% | 24.3% | 44% |  | 16.9% | 21.4% | 14.4% | 31.5% | 49.1% | 92.6% | 20.9% |  | 82.5% | 58.7% |  | 16.5% | 5.11% | 7.54% | inhibition at 10 µM (TK-10): 0.75%; inhibition at 10 µM (CAKI-1): 36.5%; inhibition at 10 µM (A498): 11.2%; inhibition at 10 µM (IGROV-1): 21.3%; inhibition at 10 µM (NCI-H322M): 11.2%; inhibition at 10 µM (HOP-62): 23.8%
Fc1ccc(-c2cn3ccnc3c(-c3ccc4ncn(C5CCCCC5)c4c3)n2)cc1 | 33.3% | 20.3% | 15.8% | 1.17% | 9.54% | 10.3% | 5.73% | 21% | 14.2% | 17.3% | 7.59% | 18% | 10.5% | 12.8% | 50.1% | 25.2% | 24.7% | 2.03% |  | 2.67% | inhibition at 10 µM (NCI-H322M): 0.01%
Clc1ccc(-c2cn3ccnc3c(-c3ccc4ncn(C5CCCCC5)c4c3)n2)cc1 | 27.6% | 23.8% | 15.3% |  | 3.78% | 0.84% | 4.57% | 31.1% | 15.8% | 6.3% | 15.5% | 7.34% | 13.1% | 11.6% | 19% | 8.87% | 44.5% | 15.6% | 6.14% | 12.1% | inhibition at 10 µM (IGROV-1): 7.84%; inhibition at 10 µM (UACC-257): 5.44%
